{"source": "ChEMBL document CHEMBL1649308", "about": "“Affinity of the new cephalosporin CXA-101 to penicillin-binding proteins of Pseudomonas aeruginosa” (Antimicrob Agents Chemother, 2010)", "key": {"Pseudomonas aeruginosa [1]": {"tested_on": "Pseudomonas aeruginosa", "test": "Antimicrobial activity against Pseudomonas aeruginosa PAO1 by broth microdilution method", "type": "functional", "method_in_brief": "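MICs against strain PAO1 by standard CLSI broth microdilution (M100-S18).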"}, "Pseudomonas aeruginosa [2]": {"tested_on": "Pseudomonas aeruginosa", "test": "Bactericidal activity against Pseudomonas aeruginosa PAO1 assessed as reduction in viable bacterial count at MIC after 8 hrs by time-kill analysis", "type": "functional", "method_in_brief": "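Overnight MHB cultures were diluted 1/100 and grown at 37°C, 180 rpm to OD600 0.2. Flasks of MHB with 0, 0.5×, 1×, 2× or 4× MIC were inoculated to OD600 0.01 (ca. 10^7 CFU/ml). Viable counts were followed over 8 h by plating serial dilutions on MH agar, with OD600 also read. Values are the mean ± SD of triplicate runs.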"}, "Pseudomonas aeruginosa [3]": {"tested_on": "Pseudomonas aeruginosa", "test": "Induction of ampC mRNA expression in Pseudomonas aeruginosa PAO1 at 0.25 X MIC relative to untreated control", "type": "functional", "method_in_brief": "(§1)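 Cells were exposed for 3 h to subinhibitory drug (1/2 or 1/4 MIC), alongside untreated cells. RNA was taken from log-phase LB cultures and DNase-treated (2 U, 30 min, 37°C). ampC mRNA was measured by real-time RT-PCR and normalized to rpsL. Values are the mean relative expression from at least three independent duplicate experiments.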"}, "Pseudomonas aeruginosa [4]": {"tested_on": "Pseudomonas aeruginosa", "test": "Induction of ampC mRNA expression in Pseudomonas aeruginosa PAO1 at 0.5 X MIC relative to untreated control", "type": "functional", "method_in_brief": "as §1"}, "[5]": {"test": "Inhibition of Pseudomonas aeruginosa PAO1 PBP1b by SDS-PAGE", "method_in_brief": "(§2)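 Membranes were prepared from late-log (OD600 1) LB cultures by sonication and two rounds of 150,000 × g ultracentrifugation in 20 mM KH2PO4-140 mM NaCl, pH 7.5. Membranes were preincubated 30 min at 37°C with drug (0.0156–2 μg/ml), then labeled with 25 μM Bocillin FL. Samples were run on SDS-PAGE and read by fluorescence (ex 488/em 530 nm). IC50 values come from triplicate experiments.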"}, "[6]": {"test": "Inhibition of Pseudomonas aeruginosa PAO1 PBP1c by SDS-PAGE", "method_in_brief": "as §2"}, "[7]": {"test": "Inhibition of Pseudomonas aeruginosa PAO1 PBP2 by SDS-PAGE", "method_in_brief": "as §2"}, "[8]": {"test": "Inhibition of Pseudomonas aeruginosa PAO1 PBP3 by SDS-PAGE", "method_in_brief": "as §2"}, "[9]": {"test": "Inhibition of Pseudomonas aeruginosa PAO1 PBP4 by SDS-PAGE", "method_in_brief": "as §2"}, "[10]": {"test": "Inhibition of Pseudomonas aeruginosa PAO1 PBP5/6 by SDS-PAGE", "method_in_brief": "as §2"}, "Pseudomonas aeruginosa [11]": {"tested_on": "Pseudomonas aeruginosa", "test": "Antimicrobial activity against Pseudomonas aeruginosa PAO1 assessed as appearance of long filaments at 0.5 X MIC after 2 hrs by Live/dead cell viability assay", "type": "functional, organism-based"}, "Pseudomonas aeruginosa [12]": {"tested_on": "Pseudomonas aeruginosa", "test": "Antimicrobial activity against Pseudomonas aeruginosa PAO1 at 4 X MIC after 8 hrs by Live/dead cell viability assay", "type": "functional, organism-based"}, "Pseudomonas aeruginosa [13]": {"tested_on": "Pseudomonas aeruginosa", "test": "Induction of ampC mRNA expression in Pseudomonas aeruginosa PAO1 at 50 ug/ml relative to untreated control", "type": "functional", "method_in_brief": "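The inducer was given at 50 μg/ml for 3 h, with an untreated comparison. RNA from log-phase LB cultures was DNase-treated, and ampC expression was quantified by real-time RT-PCR normalized to rpsL. Values are the mean of at least three independent duplicate experiments.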"}, "Pseudomonas aeruginosa [14]": {"tested_on": "Pseudomonas aeruginosa", "test": "Bactericidal activity against Pseudomonas aeruginosa PAO1 assessed as reduction in viable bacterial count at 2 X MIC after 8 hrs by time-kill analysis", "type": "functional", "method_in_brief": "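PAO1 grown overnight in Mueller-Hinton broth, diluted 1/100 and grown at 37°C, 180 rpm to mid-log phase (OD600 0.2). Then inoculated into MHB with 0, 0.5×, 1×, 2× or 4× MIC to an initial OD600 of 0.01 (ca. 10^7 CFU/ml). Viable counts taken by plating serial dilutions on MH agar over 8 h. Triplicate experiments, mean ± SD.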"}}, "note": "Activity calls are given as the source filed them. The rule behind the calls is not given here.", "data": [{"smiles": "Cn1c(N)c(NC(=O)NCCN)c[n+]1CC1=C(C(=O)O)N2C(=O)[C@@H](NC(=O)/C(=N\\OC(C)(C)C(=O)[O-])c3nsc(N)n3)[C@H]2SC1", "note": "[CEFTOLOZANE]", "values": [{"measurement": "MIC", "setting": "Pseudomonas aeruginosa [1]", "result": 0.5, "unit": "µg/mL"}, {"measurement": "fold change (FC)", "setting": "Pseudomonas aeruginosa [2]", "result": ">3"}, {"measurement": "fold change (FC)", "setting": "Pseudomonas aeruginosa [3]", "result": 1.6}, {"measurement": "fold change (FC)", "setting": "Pseudomonas aeruginosa [4]", "result": 1.3}, {"measurement": "IC50", "setting": "[5]", "result": 0.07, "unit": "µg/mL"}, {"measurement": "IC50", "setting": "[6]", "result": 0.64, "unit": "µg/mL"}, {"measurement": "IC50", "setting": "[7]", "result": 1.36, "unit": "µg/mL"}, {"measurement": "IC50", "setting": "[8]", "result": 0.02, "unit": "µg/mL"}, {"measurement": "IC50", "setting": "[9]", "result": 0.29, "unit": "µg/mL"}, {"measurement": "IC50", "setting": "[10]", "result": "> 2", "unit": "µg/mL"}, {"measurement": "Activity", "setting": "Pseudomonas aeruginosa [11]", "result": "Active"}, {"measurement": "Activity", "setting": "Pseudomonas aeruginosa [12]", "result": "Active"}]}, {"smiles": "C[C@@H](O)[C@H]1C(=O)N2C(C(=O)O)=C(SCCNC=N)C[C@H]12", "note": "[IMIPENEM ANHYDROUS]", "values": [{"measurement": "MIC", "setting": "Pseudomonas aeruginosa [1]", "result": 1, "unit": "µg/mL"}, {"measurement": "fold change (FC)", "setting": "Pseudomonas aeruginosa [3]", "result": 193.2}, {"measurement": "fold change (FC)", "setting": "Pseudomonas aeruginosa [4]", "result": 269.5}, {"measurement": "IC50", "setting": "[5]", "result": 0.13, "unit": "µg/mL"}, {"measurement": "IC50", "setting": "[6]", "result": 0.08, "unit": "µg/mL"}, {"measurement": "IC50", "setting": "[7]", "result": 0.08, "unit": "µg/mL"}, {"measurement": "IC50", "setting": "[8]", "result": 0.12, "unit": "µg/mL"}, {"measurement": "IC50", "setting": "[9]", "result": 0.02, "unit": "µg/mL"}, {"measurement": "IC50", "setting": "[10]", "result": 0.2, "unit": "µg/mL"}, {"measurement": "Activity", "setting": "Pseudomonas aeruginosa [11]", "result": "Active"}, {"measurement": "Activity", "setting": "Pseudomonas aeruginosa [12]", "result": "Active"}]}, {"smiles": "CO[C@@]1(NC(=O)Cc2cccs2)C(=O)N2C(C(=O)O)=C(COC(N)=O)CS[C@@H]21", "note": "[CEFOXITIN]", "values": [{"measurement": "fold change (FC)", "setting": "Pseudomonas aeruginosa [13]", "result": 50}]}, {"smiles": "CC(C)(O/N=C(\\C(=O)N[C@@H]1C(=O)N2C(C(=O)[O-])=C(C[n+]3ccccc3)CS[C@H]12)c1csc(N)n1)C(=O)O", "note": "[CEFTAZIDIME]", "values": [{"measurement": "MIC", "setting": "Pseudomonas aeruginosa [1]", "result": 1, "unit": "µg/mL"}, {"measurement": "Activity", "setting": "Pseudomonas aeruginosa [14]", "result": ">3"}, {"measurement": "fold change (FC)", "setting": "Pseudomonas aeruginosa [3]", "result": 1.2}, {"measurement": "fold change (FC)", "setting": "Pseudomonas aeruginosa [4]", "result": 1.2}, {"measurement": "IC50", "setting": "[5]", "result": 0.12, "unit": "µg/mL"}, {"measurement": "IC50", "setting": "[6]", "result": "> 2", "unit": "µg/mL"}, {"measurement": "IC50", "setting": "[7]", "result": "> 2", "unit": "µg/mL"}, {"measurement": "IC50", "setting": "[8]", "result": 0.04, "unit": "µg/mL"}, {"measurement": "IC50", "setting": "[9]", "result": 1.23, "unit": "µg/mL"}, {"measurement": "IC50", "setting": "[10]", "result": "> 2", "unit": "µg/mL"}, {"measurement": "Activity", "setting": "Pseudomonas aeruginosa [11]", "result": "Active"}, {"measurement": "Activity", "setting": "Pseudomonas aeruginosa [12]", "result": "Active"}]}]}
